Published values pooled from the literature.
pIC50: −log10 of the molar value.
Read-out: cell growth or viability

Compound | cell line | technique | time | endpoint | result
COc1cc(NC(=O)C(=O)[C@H](CC(C)C)NC(=O)[C@H](CC(C)C)NC(=O)[C@H](CC(C)C)NC(=O)c2ccc(-c3ccc(C(C)=O)cc3)o2)cc(OC)c1 | RPMI-8226 | MTS | 72 h | pIC50 | 7.44
C=C(C)[C@H]1Cc2c(ccc3c2O[C@@H]2COc4cc(OC)c(OC)cc4[C@@H]2C3=O)O1 | ReNcell VM |  | 24 h | pIC50 | 6.57
CC(C)C[C@H](NC(=O)OCc1ccccc1)C(=O)N[C@@H](CC(C)C)C(=O)N[C@@H](CC(C)C)C(=O)C(=O)Nc1cccc2cnccc12 | RPMI-8226 | MTS | 72 h | pIC50 | 6.88
C[C@H]1O[C@@H](O[C@H]2[C@@H](O)C[C@H](O[C@H]3[C@@H](O)C[C@H](O[C@H]4CC[C@@]5(C)[C@H](CC[C@@H]6[C@@H]5C[C@@H](O)[C@]5(C)[C@@H](C7=CC(=O)OC7)CC[C@]65O)C4)O[C@@H]3C)O[C@@H]2C)C[C@H](O)[C@@H]1O | ReNcell VM | imaging | 24 h | pIC50 | ~5.69
O=C(O)CCCc1ccc(N(CCCl)CCCl)cc1 | IOSE-144 | CCK-8 | 48 h | pIC50 | 4.78
Cc1cc(N(CCO)CCO)ccc1C(=O)O | ACHN |  |  | IC50 | > 10 mg/L
CCOP(=S)(OCC)Oc1nc(Cl)c(Cl)cc1Cl | ReNcell VM |  | 24 h | pIC50 | ~5.00
CC(=O)c1cccc(NC(=O)C(=O)[C@H](CC(C)C)NC(=O)[C@H](Cc2ccccc2)NC(=O)[C@H](CC(C)C)NC(=O)OCc2ccccc2)c1 | RPMI-8226 | MTS | 72 h | pIC50 | 6.79
Cc1cc(N(CCO)CCO)ccc1C=O | ACHN |  |  | IC50 | > 10 mg/L
CCCCC/C=C\C/C=C\C/C=C\C/C=C\CCCC(=O)NCCO | ReNcell VM |  | 24 h | pIC50 | ~5.10
COc1ccc2[nH]cc(CCNc3nccc(Nc4cccc5c4ccn5C)n3)c2c1 | RPMI-8226 | fluorescence | 72 h | pIC50 | 7.92
N[C@@H](Cc1ccc(N(CCCl)CCCl)cc1)C(=O)O | IOSE-144 | CCK-8 | 48 h | pIC50 | < 4.30
CC(C)C[C@H](NC(=O)OCc1ccccc1)C(=O)N[C@@H](Cc1c[nH]c2ccccc12)C(=O)N[C@@H](CC(C)C)C(=O)C(=O)Nc1cccc(S(C)(=O)=O)c1 | RPMI-8226 | MTS | 72 h | pIC50 | 7.48
Cc1cccc(-n2ncc(Cl)c(Cl)c2=O)c1 | NCI-H2444 | resazurin | 96 h | pIC50 | 6.62
